Test results: ChEMBL document CHEMBL5724801, “EUbOPEN Chemogenomics Library - Multiplex” (2024)
Several values for one entry are separate records, joined by “and”; a condition that tells them apart may be missing. Identical values can stand only once.

Tested on: HEK-293T
Assay: Multiplex assay against HEK293T
Format: toxicity, cell-based
Settings: human
In short: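 On a CQ1 microscope at 37°C and 5% CO2, live cells were imaged after compound addition. They had been stained at seeding with Hoechst33342, BioTracker Green Microtubule Cytoskeleton Dye, MitoTracker Red and Annexin V Alexa Fluor 680. CellPathfinder machine-learning gating assigned cells to Hoechst high-intensity objects or normal cells, normal cells to healthy, pyknosed or fragmented nuclei, and pyknosed cells to mitotic or apoptotic. Tubulin, mitochondrial-mass and membrane-permeability phenotypes are per cents of healthy-nucleus cells.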

[1] = 12 h, 1 µM, compound concentration 1 uM
[2] = 12 h, 10 µM, compound concentration 10 uM
[3] = 24 h, 1 µM, compound concentration 1 uM
[4] = 24 h, 10 µM, compound concentration 10 uM
[5] = 48 h, 1 µM, compound concentration 1 uM
[6] = 48 h, 10 µM, compound concentration 10 uM

## Cl.Cl.N#Cc1ccc(O[C@@H]2c3ccccc3C[C@H]2N2CCC[C@@H](N)C2)c(Cl)c1
[1]
  Population Apoptotic (%): 8.75% and 10.31%
  Population Fragmented Nuclei (%): 2.35% and 6.14%
  Population Hoechst High Intensity Objects (%): 0%
  Population Membrane Permeable-Phenotype (%): 1.16% and 0%
  Population Mitochondria Different-Phenotype (%): 36.63% and 30%
  Population Mitotic Cells (%): 91.25% and 89.69%
  Population Normal (%): 100%
  Population Pyknosed Nuclei (%): 47.06% and 85.09%
  Population Tubulin-Different-Phenotype (%): 26.16% and 50%
  Total Cell Count: 340 and 114
[2]
  Population Apoptotic (%): 22.15% and 32.8%
  Population Fragmented Nuclei (%): 4.33% and 4.76%
  Population Healthy Nuclei (%): 27.27% and 10.2%
  Population Hoechst High Intensity Objects (%): 0.86% and 0%
  Population Membrane Permeable-Phenotype (%): 0% and 13.33%
  Population Mitochondria Different-Phenotype (%): 28.57% and 33.33%
  Population Mitotic Cells (%): 77.85% and 67.2%
  Population Normal (%): 99.14% and 100%
  Population Pyknosed Nuclei (%): 68.4% and 85.03%
  Population Tubulin-Different-Phenotype (%): 71.43% and 93.33%
  Total Cell Count: 233 and 147
[3]
  Population Apoptotic (%): 26.62% and 47.67%
  Population Fragmented Nuclei (%): 1.19% and 8.11%
  Population Hoechst High Intensity Objects (%): 0.2% and 0%
  Population Membrane Permeable-Phenotype (%): 2.03% and 0%
  Population Mitochondria Different-Phenotype (%): 30.14% and 50%
  Population Mitotic Cells (%): 73.38% and 52.33%
  Population Normal (%): 99.8% and 100%
  Population Pyknosed Nuclei (%): 30.5% and 77.48%
  Population Tubulin-Different-Phenotype (%): 42.9% and 56.25%
[4]
  Population Apoptotic (%): 63.58% and 76.03%
  Population Fragmented Nuclei (%): 3.91% and 5.04%
  Population Hoechst High Intensity Objects (%): 1.16% and 0%
  Population Membrane Permeable-Phenotype (%): 1.05% and 9.09%
  Population Mitochondria Different-Phenotype (%): 72.63% and 63.64%
  Population Mitotic Cells (%): 36.42% and 23.97%
  Population Normal (%): 98.84% and 100%
  Population Pyknosed Nuclei (%): 58.98% and 87.05%
  Population Tubulin-Different-Phenotype (%): 93.68% and 90.91%
  Total Cell Count: 259 and 139
[5]
  Population Fragmented Nuclei (%): 2.55% and 7.63%
  Population Healthy Nuclei (%): 83.85% and 39.83%
  Population Hoechst High Intensity Objects (%): 0.11% and 0%
  Population Membrane Permeable-Phenotype (%): 7.35% and 0%
  Population Mitochondria Different-Phenotype (%): 44.61% and 70.21%
  Population Mitotic Cells (%): 90.62% and 66.13%
  Population Normal (%): 99.89% and 100%
[6]
  Population Apoptotic (%): 63.04% and 79.59%
  Population Fragmented Nuclei (%): 2.57% and 5.97%
  Population Healthy Nuclei (%): 58% and 20.9%
  Population Hoechst High Intensity Objects (%): 1.69% and 0.74%
  Population Membrane Permeable-Phenotype (%): 1.48% and 7.14%
  Population Mitochondria Different-Phenotype (%): 95.07% and 92.86%
  Population Mitotic Cells (%): 36.96% and 20.41%
  Population Normal (%): 98.31% and 99.26%
  Population Pyknosed Nuclei (%): 39.43% and 73.13%
  Population Tubulin-Different-Phenotype (%): 30.05% and 89.29%
  Total Cell Count: 356 and 135

## COc1cc2ncnc(Nc3ccc(Oc4ccccc4)cc3C)c2cc1OC.Cl
[1]
  Population Apoptotic (%): 9.24% and 8.93%
  Population Fragmented Nuclei (%): 2.79% and 1.37%
  Population Healthy Nuclei (%): 50.51% and 21.92%
  Population Hoechst High Intensity Objects (%): 0%
  Population Membrane Permeable-Phenotype (%): 1.51% and 0%
  Population Mitochondria Different-Phenotype (%): 24.62% and 9.38%
  Population Mitotic Cells (%): 90.76% and 91.07%
  Population Normal (%): 100%
  Population Pyknosed Nuclei (%): 46.7% and 76.71%
  Population Tubulin-Different-Phenotype (%): 6.53% and 18.75%
  Total Cell Count: 394 and 146
[2]
  Population Apoptotic (%): 10.53% and 18.75%
  Population Fragmented Nuclei (%): 1.92% and 2.05%
  Population Hoechst High Intensity Objects (%): 0%
  Population Membrane Permeable-Phenotype (%): 0.6% and 0%
  Population Mitochondria Different-Phenotype (%): 17.86% and 20%
  Population Mitotic Cells (%): 89.47% and 81.25%
  Population Normal (%): 100%
  Population Pyknosed Nuclei (%): 52.05% and 87.67%
  Total Cell Count: 365 and 146
[3]
  Population Apoptotic (%): 18.7% and 16.84%
  Population Fragmented Nuclei (%): 0.78% and 1.86%
  Population Healthy Nuclei (%): 80.12% and 39.13%
  Population Hoechst High Intensity Objects (%): 0%
  Population Membrane Permeable-Phenotype (%): 2.13% and 1.59%
  Population Mitochondria Different-Phenotype (%): 8.53% and 7.94%
  Population Mitotic Cells (%): 81.3% and 83.16%
  Population Normal (%): 100%
  Population Tubulin-Different-Phenotype (%): 10.85% and 3.17%
[4]
  Population Apoptotic (%): 30.37% and 35.11%
  Population Fragmented Nuclei (%): 2.24% and 2.6%
  Population Hoechst High Intensity Objects (%): 0.22% and 0%
  Population Membrane Permeable-Phenotype (%): 0.66% and 0%
  Population Mitochondria Different-Phenotype (%): 13.58% and 21.05%
  Population Mitotic Cells (%): 69.63% and 64.89%
  Population Normal (%): 99.78% and 100%
  Population Pyknosed Nuclei (%): 30.2% and 85.06%
  Total Cell Count: 448 and 154
[5]
  Population Fragmented Nuclei (%): 2.53% and 2.04%
  Population Healthy Nuclei (%): 85.42% and 68.88%
  Population Hoechst High Intensity Objects (%): 0.14% and 0%
  Population Membrane Permeable-Phenotype (%): 4.9% and 2.96%
  Population Mitochondria Different-Phenotype (%): 14.29% and 17.78%
  Population Mitotic Cells (%): 92.22% and 73.68%
  Population Normal (%): 99.86% and 100%
  Population Pyknosed Nuclei (%): 12.06% and 29.08%
[6]
  Population Apoptotic (%): 20.37% and 26.73%
  Population Fragmented Nuclei (%): 1.69% and 2.03%
  Population Healthy Nuclei (%): 77.27% and 46.7%
  Population Hoechst High Intensity Objects (%): 0%
  Population Membrane Permeable-Phenotype (%): 2.35% and 1.09%
  Population Mitochondria Different-Phenotype (%): 53.61% and 47.83%
  Population Mitotic Cells (%): 79.63% and 73.27%
  Population Normal (%): 100%
  Population Pyknosed Nuclei (%): 21.04% and 51.27%
